Assay results published in ChEMBL document CHEMBL1126083, “Novel functional M1 selective muscarinic agonists. Synthesis and structure-activity relationships of 3-(1,2,5-thiadiazolyl)-1,2,5,6-tetrahydro-1-methylpyridines ” (J Med Chem, 1992).

Columns and labels:
Cavia porcellus [1] = species: Cavia porcellus; test: In vitro inhibition of maximum force of contraction in guinea pig atria.; format: functional
Cavia porcellus [2] = species: Cavia porcellus; test: In vitro inhibition of force of contraction in guinea pig atria.; format: functional
Oryctolagus cuniculus [3] = species: Oryctolagus cuniculus; test: In vitro inhibition of maximum twitch height in electrically stimulated rabbit vas deferens.; format: functional
In short: (§1)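 Vasa deferentia taken from rabbits under pentobarbital (60 mg/kg i.v.), held at 0.75 g tension and equilibrated ≥30 min. Field-stimulated at 0.5 ms, 40 V, 0.05 Hz. Cumulative concentration–effect curves run on prostatic and epididymal tissues, 3–5 preparations per concentration.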

[4] = molecular target: T1, Muscarinic acetylcholine receptor M1 (Rattus norvegicus, UniProt P08482); test: In vitro binding affinity against Muscarinic acetylcholine receptor M1 from rat hippocampus, using [3H]pirenzepine (Pz) as radioligand.; format: tissue-based
T1 sequence (P08482 whole entry): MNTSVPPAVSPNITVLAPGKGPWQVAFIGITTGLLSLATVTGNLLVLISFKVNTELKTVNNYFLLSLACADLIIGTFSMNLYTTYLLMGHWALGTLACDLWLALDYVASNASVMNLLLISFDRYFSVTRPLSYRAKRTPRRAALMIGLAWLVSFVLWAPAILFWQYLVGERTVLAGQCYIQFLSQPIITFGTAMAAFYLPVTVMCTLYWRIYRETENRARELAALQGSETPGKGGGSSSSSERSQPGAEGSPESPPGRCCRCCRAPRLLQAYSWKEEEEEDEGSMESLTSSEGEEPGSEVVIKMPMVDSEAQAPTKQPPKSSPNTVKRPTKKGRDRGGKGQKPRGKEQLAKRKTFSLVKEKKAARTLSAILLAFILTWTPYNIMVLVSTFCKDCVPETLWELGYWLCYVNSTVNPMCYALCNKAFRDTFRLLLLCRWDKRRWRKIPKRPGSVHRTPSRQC

[5] = molecular target: T1, Muscarinic acetylcholine receptor M1; test: In vitro binding affinity against Muscarinic acetylcholine receptor M1 from rat hippocampus, using [3H]oxotremorine-M (Oxo-M) as radioligand.; format: tissue-based; conditions: in the assay text read “cerebral cortex” for “hippocampus”
In short: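 Rat cortex (fresh, male Wistar) homogenized in 20 mM Hepes pH 7.4, spun 15 min at 4000g, and washed three times. Homogenate incubated with [3H]Oxo-M (1.0 nM final) for 30 min at 25 °C. […] Filtered and counted by scintillation. IC50 from at least four concentrations in triplicate, fitted by the Hill equation.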

[6] = molecular target: T1, Muscarinic acetylcholine receptor M1; test: In vitro binding affinity against muscarinic acetylcholine receptor M1 from rat hippocampus, using [3H]pirenzepine (Pz) as radioligand; format: tissue-based
[7] = molecular target: T1, Muscarinic acetylcholine receptor M1; test: In vitro binding affinity against muscarinic acetylcholine receptor M1 from rat cerebral cortex, using [3H]oxotremorine-M (Oxo-M) as radioligand
Oryctolagus cuniculus [8] = species: Oryctolagus cuniculus; test: In vitro inhibition of twitch height in electrically stimulated rabbit vas deferens; format: functional; in short: as §1

SMILES	Inhibition (Cavia porcellus [1])	IC30 (Cavia porcellus [2])	Inhibition (Oryctolagus cuniculus [3])	IC50 [4]	IC50 [5]	IC50 [6]	IC50 [7]	IC50 (Oryctolagus cuniculus [8])
CCCCCCCCc1nsnc1C1=CCCN(C)C1.O=C(O)C(=O)O	14%	> 75000 nM	26%	56 nM	428 nM	–	–	–
CSc1nsnc1C1=CCCN(C)C1.O=C(O)C(=O)O	100%	300 nM	70%	–	–	43 nM	2.3 nM	3 nM
CCCCCCOc1nonc1C1=CCCN(C)C1	0%	> 70000 nM	47%	–	–	277 nM	84 nM	10000 nM
CCCCOc1nonc1C1=CCCN(C)C1	0%	> 70000 nM	12%	–	–	345 nM	24 nM	–
CCCCCCS(=O)(=O)c1nsnc1C1=CCCN(C)C1	76%	5500 nM	73%	–	–	62 nM	29 nM	43 nM
CN1CCC=C(c2cnsn2)C1	100%	10 nM	59%	–	–	145 nM	2 nM	26 nM
CCCCCc1nsnc1C1=CCCN(C)C1.O=C(O)C(=O)O	12%	–	40%	170 nM	146 nM	–	–	–
C[N+](C)(C)CC#CCOC(=O)Nc1cccc(Cl)c1.[Cl-]	0%	> 100000 nM	91%	–	–	955 nM	355 nM	659 nM
CCCCCCSc1nsnc1C1=CCCN(C)C1.O=C(O)C(=O)O	56%	9700 nM	92%	5 nM	6.5 nM	–	–	0.001 nM
COC(=O)C1=CCCN(C)C1 [ARECOLINE]	100%	600 nM	–	–	–	–	–	–
CCCOc1nsnc1C1=CCCN(C)C1.O=C(O)C(=O)O	100%	90 nM	25%	–	–	18 nM	1.6 nM	–
CCCCSc1nsnc1C1=CCCN(C)C1.O=C(O)C(=O)O	45%	100 nM	83%	–	–	1.3 nM	1.7 nM	0.003 nM
CCCCCC[S+]([O-])c1nsnc1C1=CCCN(C)C1 (centres undefined)	45%	25000 nM	80%	–	–	860 nM	109 nM	48 nM
CCCCCCCSc1nsnc1C1=CCCN(C)C1.O=C(O)C(=O)O	40%	7500 nM	63%	–	–	12 nM	3 nM	108 nM
CN1CCC=C(c2nsnc2Cl)C1	67%	29400 nM	–	–	–	–	–	–
CCCCCCCOc1nsnc1C1=CCCN(C)C1.O=C(O)C(=O)O	100%	3900 nM	–	–	–	–	–	–
CCCCOc1nsnc1C1=CCCN(C)C1.O=C(O)C(=O)O	71%	200 nM	–	–	–	–	–	–

SMILES	Inhibition (Cavia porcellus [1])	IC30 (Cavia porcellus [2])	Inhibition (Oryctolagus cuniculus [3])	IC50 [4]	IC50 [5]	IC50 [6]	IC50 [7]	IC50 (Oryctolagus cuniculus [8])
CCCC(C)COc1nsnc1C1=CCCN(C)C1.O=C(O)/C=C/C(=O)O (centres undefined)	0%	> 75000 nM	32%	–	–	9 nM	13 nM	–
CCCCCOc1nsnc1C1=CCCN(C)C1.O=C(O)C(=O)O	43%	2800 nM	–	–	–	–	–	–
CCCCCCCCOc1nsnc1C1=CCCN(C)C1.O=C(O)C(=O)O	0%	> 75000 nM	0%	–	–	40 nM	30 nM	–
CCC(C)CCOc1nsnc1C1=CCCN(C)C1.O=C(O)/C=C/C(=O)O (centres undefined)	0%	> 75000 nM	65%	–	–	8.4 nM	10 nM	47 nM
CCCCCCCc1nsnc1C1=CCCN(C)C1.O=C(O)C(=O)O	78%	5400 nM	–	–	–	–	–	–
CCCCCSc1nsnc1C1=CCCN(C)C1.O=C(O)C(=O)O	33%	5400 nM	–	–	–	–	–	–
CCCCCCOc1nsnc1C1=CCCN(C)C1.O=C(O)C(=O)O	20%	> 27000 nM	–	–	–	–	–	–
CCCc1nsnc1C1=CCCN(C)C1.O=C(O)C(=O)O	7%	> 75000 nM	13%	84 nM	80 nM	–	–	–
COc1nsnc1C1=CCCN(C)C1.O=C(O)C(=O)O	50%	1100 nM	47%	–	–	148 nM	22 nM	364 nM
CCCCCCNc1nsnc1C1=CCCN(C)C1	84%	13000 nM	65%	–	–	105 nM	60 nM	3000 nM
CCOc1nsnc1C1=CCCN(C)C1.O=C(O)C(=O)O	0%	> 75000 nM	43%	–	–	48 nM	5.7 nM	–
C[N+](C)(C)CCOC(N)=O.[Cl-] [CARBACHOL]	100%	500 nM	77%	–	–	–	–	460 nM
CCCCCCCCSc1nsnc1C1=CCCN(C)C1.O=C(O)C(=O)O	5%	> 72000 nM	42%	49 nM	140 nM	–	–	–
CC(C)CCCOc1nsnc1C1=CCCN(C)C1.O=C(O)/C=C\C(=O)O	73%	7300 nM	86%	–	–	9.7 nM	8 nM	0.006 nM
CCCCC(C)Oc1nsnc1C1=CCCN(C)C1.O=C(O)/C=C/C(=O)O (centres undefined)	15%	> 25000 nM	79%	–	–	6.9 nM	7 nM	7 nM
CCCSc1nsnc1C1=CCCN(C)C1.O=C(O)C(=O)O	100%	50 nM	42%	–	–	4 nM	0.9 nM	–
CCSc1nsnc1C1=CCCN(C)C1.O=C(O)C(=O)O	100%	70 nM	71%	–	–	18 nM	1.9 nM	22 nM
